Test results: ChEMBL document CHEMBL1212935 (J Med Chem, 2010)
pKi: −log10 of the molar value. Calls of active or inactive are those of the source. The calls are words filed in the database; no cut-off is given here.

What was measured:
Homo sapiens = species: Homo sapiens; assay: Selectivity ratio of Ki for human CB1 receptor to Ki for human CB2 receptor
Cannabinoid receptor 1 = Cannabinoid receptor 1 (Homo sapiens, UniProt P21554); assay: biochemical; format: cell-based, HEK293
Cannabinoid receptor 2 [1] = target: T1, Cannabinoid receptor 2 (Homo sapiens, UniProt P34972); assay: Displacement of [3H]CP-55940 from human CB2 receptor expressed in HEK cells; format: cell-based, HEK293
T1 sequence (P34972 whole entry): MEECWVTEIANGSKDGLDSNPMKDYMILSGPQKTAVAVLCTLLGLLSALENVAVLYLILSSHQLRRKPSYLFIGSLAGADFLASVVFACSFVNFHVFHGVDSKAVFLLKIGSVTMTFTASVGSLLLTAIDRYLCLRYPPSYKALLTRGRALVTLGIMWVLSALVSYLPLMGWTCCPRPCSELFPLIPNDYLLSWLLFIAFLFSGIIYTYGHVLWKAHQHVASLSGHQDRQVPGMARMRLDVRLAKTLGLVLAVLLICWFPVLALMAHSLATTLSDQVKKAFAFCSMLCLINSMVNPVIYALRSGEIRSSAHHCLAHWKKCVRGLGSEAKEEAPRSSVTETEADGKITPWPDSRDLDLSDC

Mus musculus [2] = assay: Antinociceptive activity in mouse hind paw assessed as inhibition of formalin-induced nociceptive behavior at 3 mg/kg, ip administered 15 mins prior to formalin challenge; format: functional, organism-based; design: dose 3 mg/kg
Outline: (§1)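 Mice received ip compound in 20% DMSO in 0.9% NaCl, groups of 8-10, one treatment per animal. Formalin (1.25% in saline, 30 μL) was injected into the dorsal hind paw 15 min later. A blinded observer timed lifting, favoring, licking, shaking and flinching over 0-10 min (early phase) and 20-60 min (late phase). Mean ± SEM; ANOVA with Dunnett's test.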

Mus musculus [3] = assay: Antinociceptive activity in mouse hind paw assessed as inhibition of formalin-induced nociceptive behavior at 1 to 3 mg/kg, ip administered 15 mins prior to formalin challenge; format: functional, organism-based; outline: as §1
Cannabinoid receptor 2 [4] = target: T1, Cannabinoid receptor 2; assay: Antagonist activity at human CB2 receptor expressed in CHO cells assessed as inhibition of forskolin-stimulated cAMP level up to 20 uM by [35S]GTPgammaS binding assay; format: functional, cell-based
Outline: (§2)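 CHO cells stably carrying human CB2 (DMEM/F12 with 10% FBS and G418 400 μg/mL, 37 °C, 5% CO2); membranes scraped and pelleted. [35S]GTPγS 0.1 nM with GDP 30 μM, 50 μg membrane protein, in Tris/NaCl/BSA buffer with 5 mM MgCl2, 1 mM DTT and 1 mM EDTA; 60 min at 30 °C. Nonspecific binding with 30 μM GTPγS. Filtration, then scintillation counting.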

CYP3A4 = CYP3A4 (Homo sapiens, UniProt P08684); assay: Inhibition of CYP3A4 after 1 hr assessed as residual activity; format: ADME; conditions: read-out: Activity
Chain of CYP3A4 (P08684 whole entry): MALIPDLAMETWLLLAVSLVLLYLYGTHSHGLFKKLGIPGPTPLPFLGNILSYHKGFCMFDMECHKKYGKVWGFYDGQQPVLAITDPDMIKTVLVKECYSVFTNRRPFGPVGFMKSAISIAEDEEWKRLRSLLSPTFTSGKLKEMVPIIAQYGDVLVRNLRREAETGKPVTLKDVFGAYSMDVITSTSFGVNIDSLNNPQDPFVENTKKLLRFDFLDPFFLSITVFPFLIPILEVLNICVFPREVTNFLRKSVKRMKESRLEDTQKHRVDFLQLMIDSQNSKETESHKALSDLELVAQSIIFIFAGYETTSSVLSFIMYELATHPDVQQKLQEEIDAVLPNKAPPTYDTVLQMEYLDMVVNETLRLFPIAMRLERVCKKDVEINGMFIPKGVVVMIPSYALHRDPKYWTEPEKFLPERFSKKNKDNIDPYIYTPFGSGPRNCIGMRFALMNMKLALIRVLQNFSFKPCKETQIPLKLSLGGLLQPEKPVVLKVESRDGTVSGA

Cannabinoid receptor 2 [5] = target: T1, Cannabinoid receptor 2; assay: Antagonist activity at human CB2 receptor expressed in CHO cells assessed as inhibition of forskolin-stimulated cAMP level at < 100 uM by [35S]GTPgammaS binding assay; format: functional, cell-based
Cannabinoid receptor 2 [6] = target: T1, Cannabinoid receptor 2; assay: Antagonist activity at human CB2 receptor expressed in CHO cells assessed as inhibition of forskolin-stimulated cAMP level by [35S]GTPgammaS binding assay; format: functional, cell-based; outline: as §2
Mus musculus [7] = assay: Antinociceptive activity in mouse hind paw assessed as inhibition of formalin-induced nociceptive behavior at 1 mg/kg, ip administered 15 mins prior to formalin challenge; format: functional, organism-based; design: dose 1 mg/kg; outline: as §1
Mus musculus [8] = assay: Antinociceptive activity in mouse hind paw assessed as inhibition of formalin-induced nociceptive behavior at 1 to 3 mg/kg, ip administered 15 mins prior to formalin challenge in presence of CB2 selective agonist JWH133; format: functional, organism-based; outline: as §1

Chain of Cannabinoid receptor 1 (P21554 whole entry): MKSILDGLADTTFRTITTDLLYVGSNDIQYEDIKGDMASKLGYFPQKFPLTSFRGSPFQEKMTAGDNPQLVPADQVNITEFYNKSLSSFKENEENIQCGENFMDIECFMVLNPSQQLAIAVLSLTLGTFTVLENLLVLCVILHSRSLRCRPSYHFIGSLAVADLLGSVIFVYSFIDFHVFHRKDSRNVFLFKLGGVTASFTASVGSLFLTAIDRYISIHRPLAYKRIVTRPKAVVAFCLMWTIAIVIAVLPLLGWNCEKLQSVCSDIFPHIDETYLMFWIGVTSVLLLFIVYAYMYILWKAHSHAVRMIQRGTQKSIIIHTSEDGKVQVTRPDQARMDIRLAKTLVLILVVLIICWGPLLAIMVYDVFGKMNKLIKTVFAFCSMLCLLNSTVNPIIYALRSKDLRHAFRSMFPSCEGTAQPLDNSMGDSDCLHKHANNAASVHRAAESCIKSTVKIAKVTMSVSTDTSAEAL

## CCCCCn1cc(C(=O)NC23CC4CC(CC(C4)C2)C3)c(=O)c2cc([S+]([O-])c3ccccc3)ccc21 (centres undefined)
Homo sapiens
  Selectivity Index: 6
Cannabinoid receptor 1
  pKi: 6.34
Cannabinoid receptor 2 [1]
  pKi: 7.14

## CCCCCn1cc(C(=O)NC23CC4CC(CC(C4)C2)C3)c(=O)c2cc(CC)ccc21
Homo sapiens
  Selectivity Index: 53
Cannabinoid receptor 1
  pKi: 6.05
Cannabinoid receptor 2 [1]
  pKi: 7.77

## CCCCCn1cc(C(=O)NC23CC4CC(CC(C4)C2)C3)c(=O)c2cc(-c3cccs3)ccc21
Homo sapiens
  Selectivity Index: > 4350
Cannabinoid receptor 1
  pKi: < 5.00
Cannabinoid receptor 2 [1]
  pKi: 8.64

## CCCCCn1cc(C(=O)N[C@H]2C(C)(C)[C@H]3CC[C@]2(C)C3)c(=O)c2cc(-c3ccco3)ccc21
Homo sapiens
  Selectivity Index: 200
Cannabinoid receptor 1
  pKi: 6.32
Cannabinoid receptor 2 [1]
  pKi: 8.62

## CCCCCn1cc(C(=O)NC23CC4CC(CC(C4)C2)C3)c(=O)c2cc(CCc3ccccc3)ccc21
Mus musculus [2]
  Activity: inactive
Homo sapiens
  Selectivity Index: > 177
Cannabinoid receptor 1
  pKi: < 5.00
Cannabinoid receptor 2 [1]
  pKi: 7.25

## CCCCCn1cc(C(=O)NC23CC4CC(CC(C4)C2)C3)c(=O)c2cc(-c3ccc(C#N)cc3)ccc21
Homo sapiens
  Selectivity Index: > 239
Mus musculus [3]
  Activity: Active
Cannabinoid receptor 1
  pKi: < 5.00
Cannabinoid receptor 2 [1]
  pKi: 7.38

## CCCCCn1cc(C(=O)NC23CC4CC(CC(C4)C2)C3)c(=O)c2cc(-c3cc(C)c(OC)c(C)c3)ccc21
Homo sapiens
  Selectivity Index: 24
Cannabinoid receptor 1
  pKi: 6.29
Cannabinoid receptor 2 [1]
  pKi: 7.67

## CCCCCn1cc(C(=O)NC23CC4CC(CC(C4)C2)C3)c(=O)c2cc(-c3ccco3)ccc21
Cannabinoid receptor 2 [4]
  Activity: inactive
CYP3A4
  activity at 1 h: 4%
Homo sapiens
  Selectivity Index: > 14300
Mus musculus [3]
  Activity: Active
Cannabinoid receptor 2 [5]
  Emax: 13.9%
Cannabinoid receptor 1
  pKi: < 5.00
Cannabinoid receptor 2 [1]
  pKi: 9.15
Cannabinoid receptor 2 [6]
  Activity: Active

## C#Cc1ccc2c(c1)c(=O)c(C(=O)NC13CC4CC(CC(C4)C1)C3)cn2CCCCC
Homo sapiens
  Selectivity Index: > 1140
Cannabinoid receptor 1
  pKi: < 5.00
Cannabinoid receptor 2 [1]
  pKi: 8.06

## C#CCn1cc(C(=O)NC23CC4CC(CC(C4)C2)C3)c(=O)c2cc(Br)ccc21
Homo sapiens
  Selectivity Index: 64
Cannabinoid receptor 1
  pKi: 5.49
Cannabinoid receptor 2 [1]
  pKi: 7.30

## CCCCCn1cc(C(=O)NC2CCCCC2)c(=O)c2cc(Br)ccc21
Homo sapiens
  Selectivity Index: 2
Cannabinoid receptor 1
  pKi: 5.77
Cannabinoid receptor 2 [1]
  pKi: 6.05

## CCCCCn1cc(C(=O)NC23CC4CC(CC(C4)C2)C3)c(=O)c2cc(-c3ccc(F)cc3F)ccc21
Homo sapiens
  Selectivity Index: > 625
Cannabinoid receptor 1
  pKi: < 5.00
Cannabinoid receptor 2 [1]
  pKi: 7.80

## CCCCCn1cc(C(=O)NC23CC4CC(CC(C4)C2)C3)c(=O)c2cc(-n3cccc3)ccc21
Homo sapiens
  Selectivity Index: 42
Cannabinoid receptor 1
  pKi: 7.53
Cannabinoid receptor 2 [1]
  pKi: 9.15

## CCCCCn1cc(C(=O)NC23CC4CC(CC(C4)C2)C3)c(=O)c2cc(-c3ccc(-c4ccccc4)cc3)ccc21
Homo sapiens
  Selectivity Index: > 55
Cannabinoid receptor 1
  pKi: < 5.00
Cannabinoid receptor 2 [1]
  pKi: 6.74

## COc1ccc(C(=O)c2c(C)n(CCN3CCOCC3)c3cc(I)ccc23)cc1
Mus musculus [7]
  Activity: inactive

## CCCCCn1cc(C(=O)NC23CC4CC(CC(C4)C2)C3)c(=O)c2cc(/C=C/C(C)(C)C)ccc21
Homo sapiens
  Selectivity Index: > 140
Cannabinoid receptor 1
  pKi: < 5.00
Cannabinoid receptor 2 [1]
  pKi: 7.15

## C=CCn1cc(C(=O)NC23CC4CC(CC(C4)C2)C3)c(=O)c2cc(-c3ccco3)ccc21
Homo sapiens
  Selectivity Index: > 169
Cannabinoid receptor 1
  pKi: < 5.00
Cannabinoid receptor 2 [1]
  pKi: 7.23

## CCCCCn1cc(C(=O)NC23CC4CC(CC(C4)C2)C3)c(=O)c2cc(Cc3ccc(Cl)cc3Cl)ccc21
Homo sapiens
  Selectivity Index: > 3
Cannabinoid receptor 1
  pKi: < 5.00
Cannabinoid receptor 2 [1]
  pKi: 5.41

## CCCCCn1cc(C(=O)NC23CC4CC(CC(C4)C2)C3)c(=O)c2cc(-c3ccc(OC)nc3)ccc21
Homo sapiens
  Selectivity Index: > 169
Cannabinoid receptor 1
  pKi: < 5.00
Cannabinoid receptor 2 [1]
  pKi: 7.23

## CCCCCn1cc(C(=O)NC23CC4CC(CC(C4)C2)C3)c(=O)c2cc(-n3ccnc3)ccc21
Homo sapiens
  Selectivity Index: > 1250
Cannabinoid receptor 1
  pKi: < 5.00
Cannabinoid receptor 2 [1]
  pKi: 8.10

## CCCCCn1cc(C(=O)NC23CC4CC(CC(C4)C2)C3)c(=O)c2cc(C#Cc3ccccc3)ccc21
Homo sapiens
  Selectivity Index: > 29
Cannabinoid receptor 1
  pKi: < 5.00
Cannabinoid receptor 2 [1]
  pKi: 6.46

## CCCCCn1cc(C(=O)NC23CC4CC(CC(C4)C2)C3)c(=O)c2cc(I)ccc21
Homo sapiens
  Selectivity Index: 101
Cannabinoid receptor 1
  pKi: 5.68
Cannabinoid receptor 2 [1]
  pKi: 7.69

## CCCCCn1cc(C(=O)NC23CC4CC(CC(C4)C2)C3)c(=O)c2cc(-c3cnn(CC(C)C)c3)ccc21
Homo sapiens
  Selectivity Index: 5
Cannabinoid receptor 1
  pKi: 6.61
Cannabinoid receptor 2 [1]
  pKi: 7.29

## CCCCCn1cc(C(=O)N[C@H]2C(C)(C)[C@H]3CC[C@]2(C)C3)c(=O)c2cc(Br)ccc21
Homo sapiens
  Selectivity Index: 0.6
Cannabinoid receptor 1
  pKi: 8.55
Cannabinoid receptor 2 [1]
  pKi: 8.30

## CCCCCn1cc(C(=O)NC23CC4CC(CC(C4)C2)C3)c(=O)c2cc(-c3ccc(Cl)s3)ccc21
Homo sapiens
  Selectivity Index: > 223
Cannabinoid receptor 1
  pKi: < 5.00
Cannabinoid receptor 2 [1]
  pKi: 7.35

## CCCCCn1cc(C(=O)NC23CC4CC(CC(C4)C2)C3)c(=O)c2cc(-c3c(C)noc3C)ccc21
Homo sapiens
  Selectivity Index: > 80
Cannabinoid receptor 1
  pKi: < 5.00
Cannabinoid receptor 2 [1]
  pKi: 6.90

## CCCCCn1cc(C(=O)NC23CC4CC(CC(C4)C2)C3)c(=O)c2cc(-c3ccc(Cl)cc3)ccc21
Homo sapiens
  Selectivity Index: > 909
Cannabinoid receptor 1
  pKi: < 5.00
Cannabinoid receptor 2 [1]
  pKi: 7.96

## CCCCCn1cc(C(=O)NC23CC4CC(CC(C4)C2)C3)c(=O)c2cc(S(=O)(=O)c3ccccc3)ccc21
Homo sapiens
  Selectivity Index: > 152
Cannabinoid receptor 1
  pKi: < 5.00
Cannabinoid receptor 2 [1]
  pKi: 7.18

## CCCCCn1cc(C(=O)NC23CC4CC(CC(C4)C2)C3)c(=O)c2cc(/C=C/c3ccccc3)ccc21
Homo sapiens
  Selectivity Index: > 153
Cannabinoid receptor 1
  pKi: < 5.00
Cannabinoid receptor 2 [1]
  pKi: 7.18

## CCCCCn1cc(C(=O)NC23CC4CC(CC(C4)C2)C3)c(=O)c2cc(C3=CCCCC3)ccc21
Homo sapiens
  Selectivity Index: > 1200
Cannabinoid receptor 1
  pKi: < 5.00
Cannabinoid receptor 2 [1]
  pKi: 8.08

## CCCCCn1cc(C(=O)NC23CC4CC(CC(C4)C2)C3)c(=O)c2cc(-c3ccc4cc(OC)ccc4c3)ccc21
Homo sapiens
  Selectivity Index: 7
Cannabinoid receptor 1
  pKi: 6.44
Cannabinoid receptor 2 [1]
  pKi: 7.28

## CCCCCn1cc(C(=O)NN2CCCCC2)c(=O)c2cc(Br)ccc21
Homo sapiens
  Selectivity Index: 5
Cannabinoid receptor 1
  pKi: 5.72
Cannabinoid receptor 2 [1]
  pKi: 6.40

## CCCCCn1cc(C(=O)NC23CC4CC(CC(C4)C2)C3)c(=O)c2cc(C3CCCCC3)ccc21
Homo sapiens
  Selectivity Index: > 1370
Mus musculus [8]
  Activity: Active
Mus musculus [3]
  Activity: inactive
Cannabinoid receptor 1
  pKi: < 5.00
Cannabinoid receptor 2 [1]
  pKi: 8.14

## CCCCCn1cc(C(=O)NC23CC4CC(CC(C4)C2)C3)c(=O)c2cc(-c3ccc(O)cc3)ccc21
Homo sapiens
  Selectivity Index: > 2380
Mus musculus [8]
  Activity: inactive
Mus musculus [3]
  Activity: Active
Cannabinoid receptor 1
  pKi: < 5.00
Cannabinoid receptor 2 [1]
  pKi: 8.38

## C=CCCn1cc(C(=O)NC23CC4CC(CC(C4)C2)C3)c(=O)c2cc(-c3ccco3)ccc21
Homo sapiens
  Selectivity Index: > 2270
Cannabinoid receptor 1
  pKi: < 5.00
Cannabinoid receptor 2 [1]
  pKi: 8.36
